A selection: hits, their analogues and other compounds. The true share with any hit is near 1.3%.
JMJD2C inh = blocks human GASC-1 demethylase activity; AID 2099; 330,000 compounds, 0.069% hits; GST-JMJD2C(1-420) H3K9me3 demethylation, DELFIA europium; inhibition, % at 2.35 µM;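 active = more than half of a compound's replicate wells show inhibition beyond 50%, single wells judged on their own value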;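 also: signal counts dimethyl H3K9 product captured on neutravidin plate; 0% = median of DMSO wells and 100% = 0.3 times that DMSO median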
Target sequence (Q9H3R0 1-420 limits assumed): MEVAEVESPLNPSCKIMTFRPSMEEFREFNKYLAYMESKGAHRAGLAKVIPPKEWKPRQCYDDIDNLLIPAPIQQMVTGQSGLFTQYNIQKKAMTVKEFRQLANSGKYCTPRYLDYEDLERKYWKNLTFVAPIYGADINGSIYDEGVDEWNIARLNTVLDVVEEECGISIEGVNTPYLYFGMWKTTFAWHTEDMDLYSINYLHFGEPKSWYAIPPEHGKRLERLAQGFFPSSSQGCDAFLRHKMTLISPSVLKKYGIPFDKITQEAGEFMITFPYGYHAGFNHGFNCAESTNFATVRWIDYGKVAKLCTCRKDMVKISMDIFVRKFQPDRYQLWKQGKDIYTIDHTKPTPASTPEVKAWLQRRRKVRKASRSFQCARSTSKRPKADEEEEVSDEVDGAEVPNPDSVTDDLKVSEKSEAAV
GRK2 aptamer HTS = inhibitors of human GRK2 displacing RNA aptamer. P25098. bead flow cytometry, FAM-aptamer displacement from GRK2. inhibition of aptamer binding, % at 10 µM. 330,000 compounds, 0.59% hits;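 active = inhibition of aptamer binding above 40%, roughly 3 SD of noise, on plates passing a quality check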;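 also: median bead fluorescence of bound FAM aptamer so fluorescent compounds give negative values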
Hep lipid drop = hepatic lipid droplet formation modulation; AML12 mouse hepatocytes, oleate lipid droplets, BODIPY imaging; inhibition, % at 6.5 µM; 240,000 compounds, 0.4% hits;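 active = lipid droplet intensity inhibited by at least 50%, with more than 500 cells counted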
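Material – AML12 mouse liver cells · Also added – oleate loading, 100 µM · Compound dosing – 6.5 µM single-point dosing · Times – overnight treatment with compound plus oleate · Measured by – fluorescence imaging, 20x objective, two fields per well · Read-out – percent inhibition of filter-corrected integrated lipid droplet intensity per well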
proCasp7 act = counter-screen for procaspase-3 activators: activators of human procaspase-7. 330,000 compounds, 0.093% hits. recombinant procaspase-7, Ac-DEVD-pNA absorbance 405 nm; D23A/D198A/D206A triple mutant, cannot self-cleave; scale: DMSO 0, 5 µM enzyme 100. AID 463210. activation, % at 8.5 µM. P55210;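 active = percent activation above the screen-wide mean plus 3 SD, cut at about 25% in these data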
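System: Procaspase-7 triple mutant (PC-7 D3A); measure: % activation from two-timepoint absorbance difference, scaled to controls; times: 1 h compound preincubation, 2 h substrate cleavage, 25 °C; also added: Ac-DEVD-pNA substrate, 400 µM as added; measured by: Epi-absorbance of released pNA at 405 nm, two timepoints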
procasp3 activ = procaspase-3 (human) activation. P42574. recombinant procaspase-3 D3A, Ac-DEVD-pNA absorbance 405 nm. activation, % at 8.5 µM. 330,000 compounds, 0.11% hits;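 active = activation above the mean of all tested compounds plus 3 SD, cut at about 21% in these data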;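 also: 0% = DMSO alone and 100% = DMSO wells spiked with extra 5 µM PC-3 D3A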
Target sequence (P42574 whole entry D9A/D28A/D175A): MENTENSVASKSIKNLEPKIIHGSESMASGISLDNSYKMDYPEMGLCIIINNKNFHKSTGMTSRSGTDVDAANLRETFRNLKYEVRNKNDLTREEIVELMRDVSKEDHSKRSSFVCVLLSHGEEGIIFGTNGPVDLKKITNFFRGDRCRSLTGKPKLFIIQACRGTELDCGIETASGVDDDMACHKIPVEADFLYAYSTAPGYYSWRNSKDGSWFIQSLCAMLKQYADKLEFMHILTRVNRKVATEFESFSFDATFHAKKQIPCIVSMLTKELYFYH
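Assay system – Procaspase-3 D3A mutant, all three cleavage aspartates alanine · Controls – DMSO-only low control, 5 µM PC-3 D3A high control · Schedule – 1 h compound preincubation, 2 h substrate hydrolysis at 25 °C · Signal – 405 nm absorbance of p-nitroaniline, reads at 0 and 120 min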
VLA-4 inh = inhibition in a human VLA-4 binding assay | 330,000 compounds, 0.2% hits | AID 2557 | VLA-4 expressing cells, ligand binding flow cytometry | inhibition, % (about 7 µM as worked out from the volumes in the protocol); in the data active = inhibition above about 50%
PC3 dual counter = activates human procaspase-3, dual activator counter-screen | 290 tested, under 10 active | AID 493114 | recombinant PC-3 D3A, Ac-DEVD-pNA absorbance 405 nm; aspartates 9, 28, 175 changed to alanine; 100% = enzyme control | shares compounds with proCasp7 act | activation, % at 8.5 µM;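 active = mean percent activation across triplicates above a set limit taken from the earlier primary procaspase-3 screen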;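 also: 0% = DMSO wells and 100% = DMSO wells with 5 µM added PC-3 D3A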
PC7 dual conf = confirmation of dual procaspase activators: human procaspase-7 activation | shares compounds with proCasp7 act | recombinant procaspase-7, Ac-DEVD-pNA absorbance 405 nm; D23A/D198A/D206A mutant that cannot self-cleave | activation, % at 8.5 µM | 290 tested, under 10 active;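 active = mean activation above a set limit carried over from the earlier primary screen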;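 also: 0% = DMSO only and 100% = DMSO with added 5 µM PC-7 enzyme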
* hit, by the source's call; · = no result shown.

SMILES	JMJD2C inh	GRK2 aptamer HTS	Hep lipid drop	proCasp7 act	procasp3 activ	VLA-4 inh	PC3 dual counter	PC7 dual conf
NS(=O)(=O)c1ccc(N2N=C(c3ccccc3)CC2c2ccccc2Br)cc1 (stereo unspecified)	·	0.0	·	68.1*	26.1*	·	-28.3	-34.9
NS(=O)(=O)c1ccc(N2N=C(c3ccccc3)CC2c2cccc(Br)c2)cc1 (stereo unspecified)	·	3.0	·	32.0*	29.0*	·	-30.6	-34.5
CCN1CCN(CCCNC(=O)c2ccc(/C=C3/Oc4ccccc4N(Cc4cccc(C)c4)C3=O)cc2)CC1	10.7	0.0	-6.2	27.5*	8.1	6.4	-28.6	-35.5
COc1ccccc1N(C(=O)c1snc(C(N)=O)c1N)C(C(=O)NC1CCCCC1)c1cccc(OC)c1OC (stereo unspecified)	6.3	5.0	-21.8	37.1*	14.0	3.3	-20.7	-17.6
Cc1cccc(C)c1NC(=O)CN1CCN(C(=O)c2ccc(OCc3cn4ccccc4n3)cc2)CC1	0.3	2.0	·	2.5	7.0	-4.9	·	·
COc1ccc(C(=O)C2CN(c3ccccc3)CC2c2ccc(Cl)cc2)cc1 (stereo unspecified)	-0.5	0.0	·	28.9*	13.5	-3.9	2.9	2.2
COc1ccc(/C=N/n2c(C)nc3c([nH]c4ccccc43)c2=O)cc1CN1CCCC(C)(C)C1	15.1	0.0	1.2	-1.6	1.2	0.0	·	·
COc1cc(OC)c(OC)cc1/C=C1/Cc2ccccc2C1=O	-2.3	2.0	-2.9	27.6*	13.3	2.8	-1.2	0.7
CCC(=O)N(c1nnc(SCC(=O)NN2C(=O)NC3(CCC(C)CC3)C2=O)s1)C1CC1 (stereo unspecified)	4.2	0.0	·	-0.7	6.7	5.3	·	·
O=C(Cc1cc(=O)oc2cc(O)ccc12)NC(Cc1ccc(Cl)cc1)C(=O)O (stereo unspecified)	-0.9	0.0	-0.8	26.9*	19.5	4.9	-30.4	-35.9
Cc1ccc(N)cc1NC(=O)CN1CCOCC1	25.3	2.0	5.8	26.1*	12.9	14.6	2.5	-1.0
CSc1ccccc1NC(=O)c1cc2c(=O)n3ccccc3nc2s1	-0.1	2.0	7.0	38.5*	-5.6	17.1	-29.1	-34.6
Cc1ccc(S(=O)(=O)c2cc(C#N)c(=O)[nH]c2N)cc1	-11.5	8.0	·	28.2*	14.4	5.4	-28.4	-34.9
CCOc1cc(C2C(C(=O)OC)=CN(Cc3ccc(Cl)cc3)C=C2C(=O)OC)ccc1O	-3.5	2.0	-2.9	56.1*	27.4*	0.4	-1.5	-2.6
CCOC(=O)C1CCCN(C(=O)CCNC(=O)Cn2ccc3ccccc3c2=O)C1 (stereo unspecified)	18.5	2.0	-6.0	3.0	2.3	10.5	·	·
CCc1ccccc1NC(=O)CCS(=O)(=O)c1ccc(C)cc1	-1.0	0.0	-0.1	4.1	9.2	-2.8	·	·
COC(=O)CSc1nc(C)c(C(=O)Nc2ccccc2C)c(-c2ccc(Cl)cc2)c1C#N	-0.8	1.0	-12.6	32.3*	20.8	-4.4	3.8	-22.2
CCOC(=O)C[C@H]1c2ccccc2S(=O)(=O)N1C1CC1	-3.8	0.0	·	-0.5	-6.1	-10.6	·	·
Cc1[nH]nc2c1C(c1c[nH]c3ccccc13)C(C#N)=C(N)O2 (stereo unspecified)	-3.9	1.0	5.8	29.4*	18.5	-4.7	20.9	13.8
CCOc1ccc(CNCCN2CCCC2)cc1	1.2	0.0	5.3	-0.2	-1.9	-4.6	·	·
Cc1ccc(OCCNC(=O)c2ccc(NC(=O)CC3SC(N4CCCC4)=NC3=O)cc2)cc1 (stereo unspecified)	-10.3	0.0	·	-0.8	-5.8	1.1	·	·
O=C(/C=C/c1ccccc1Cl)N(Cc1cccs1)C1CCS(=O)(=O)C1 (stereo unspecified)	-1.0	1.0	-7.8	-1.3	-1.5	-3.2	·	·
Cc1cc(C(=O)N2CCN(c3ccc(C(F)(F)F)cn3)CC2)c(C)o1	6.2	0.0	-12.0	-2.5	-2.4	13.6	·	·
CCOc1cc(-c2c(C#N)c(N)nc3c2CCc2ccccc2-3)ccc1O	1.2	1.0	7.8	26.3*	3.0	4.7	-0.1	-4.9
O=C(COc1ccc(F)cc1Cl)N(Cc1nnc(-c2ccccc2Cl)o1)C1CC1	-19.8	2.0	-39.9	-2.6	3.8	-2.4	·	·
SMILES	JMJD2C inh	GRK2 aptamer HTS	Hep lipid drop	proCasp7 act	procasp3 activ	VLA-4 inh	PC3 dual counter	PC7 dual conf
O=C1Nc2ccccc2O/C1=C\c1ccccc1Br	-4.7	3.0	·	29.3*	36.4*	9.6	-19.8	-23.2
CCOc1ccc(N(CC(=O)NCc2ccccc2)S(C)(=O)=O)cc1	-0.8	1.0	·	4.8	-2.6	4.1	·	·
COc1cccc(C=NCC(C)N=Cc2cccc(OC)c2O)c1O (stereo unspecified)	7.9	6.0	18.3	82.3*	6.9	5.3	-0.7	-1.2
COc1ccc(C(=O)N(C)Cc2cnn(Cc3ccccc3)c2)cc1S(=O)(=O)N1CCOCC1	-4.9	2.0	·	4.1	-8.2	22.8	·	·
COc1ccc(-c2csc(NC(=O)c3cccc(N4C(=O)CCC4=O)c3)n2)cc1C	2.2	1.0	2.7	0.5	2.3	12.3	·	·
Cc1c(C(=O)OC2CCC(C)CC2)[nH]c2c1C(=O)CCC2 (stereo unspecified)	10.3	1.0	2.9	3.7	6.1	1.6	·	·
C=CCNC(=O)c1onc(CSc2ccccc2)c1C(=O)NCC=C	10.7	1.0	·	-10.3	-7.6	12.2	·	·
O=C(Nc1cccc(C(F)(F)F)c1)c1cc(S(=O)(=O)N2CCCCC2)ccc1N1CCOCC1	-4.0	0.0	-9.8	-2.7	4.9	19.9	·	·
COc1cc2c(cc1OC)C1(C)N(CC2)C(C(C)=O)=NN1c1ccc(Cl)cc1 (stereo unspecified)	-7.1	0.0	-15.6	36.9*	28.4*	20.6	-27.8	-36.0
O=C1[C@H]2C(c3ccccc3)=NN(c3ccccc3)[C@H]2C(=O)N1c1ccccc1	12.0	3.0	-8.1	39.9*	31.8*	43.1	-30.6	-36.0
CCc1ccc(S(=O)(=O)NC2CC(C)(C)NC(C)(C)C2)cc1	1.4	3.0	·	-7.3	-2.6	7.7	·	·
c1nc2n(n1)C1=C(CCCC1)C1(CCCCC1)N2	-5.7	1.0	-4.6	0.6	-1.8	1.0	·	·
Cc1ccc(C(=O)N/N=C/C2=Cc3ccccc3OC2C)cc1 (stereo unspecified)	3.1	0.0	-1.3	33.6*	-0.7	11.1	-0.4	0.8

Assay outcomes deposited in PubChem BioAssay by several laboratories.
